3 molecules from ChEMBL document CHEMBL3085768, “Structure-guided design of potent diazobenzene inhibitors for the BET bromodomains” (J Med Chem, 2013) can be followed below.

In data set [1] the target is Bromodomain-containing protein 4 (Mus musculus) (UniProt Q9ESU6). The data set can be described thus: (§1) Inhibition of BRD4 in LPS-stimulated mouse RAW264.7 cells assessed as inhibition of NF-kappaB-mediated IL-6 expression preincubated for 30 mins followed by LPS stimulation measured after 24 hrs by ELISA. It counts as cell-based. The method, boiled down: (§2)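 RAW264.7 cells grown in DMEM/10% FBS at 37 °C, 5% CO2, plated at 3 × 10^5 cells/mL, pretreated with inhibitor for 30 min. Medium was then replaced with LPS (1 µg/mL) plus inhibitor for 24 h. Compounds were diluted from DMSO to 0.28–50000 nM, final DMSO 0.05% (v/v). Supernatant IL-6 was measured by mouse ELISA read at 570 nm.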

Data set [2] addresses T1, Bromodomain-containing protein 4 (Mus musculus, UniProt Q9ESU6). Described as §1. It counts as cell-based. Summed up:
as §2

Data set [3] concerns the target Bromodomain-containing protein 4 (Mus musculus) (UniProt Q9ESU6). The data set can be described thus: (§3) Inhibition of BRD4 in LPS-stimulated mouse RAW264.7 cells assessed as inhibition of NF-kappaB-mediated nitric oxide production preincubated for 30 mins followed by LPS stimulation measured after 24 hrs by spectrophotometric analysis. It counts as cell-based. The method, boiled down:
(§4)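 RAW264.7 cells in DMEM/10% FBS, plated at 3 × 10^5 cells/mL, pretreated with inhibitor 30 min, then LPS (1 µg/mL) plus inhibitor for 24 h. Inhibitor concentrations 0.28–50000 nM from DMSO stock, final DMSO 0.05% (v/v). Nitrite in the supernatant was measured spectrophotometrically at 520 nm.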

Data set [4] concerns the target T1, Bromodomain-containing protein 4. The data set is described as §3. The class given is cell-based. Summed up: as §4
For the next data set, the system named is RAW264.7. The data set can be described thus: Cytotoxicity against mouse RAW264.7 cells assessed as cell viability up to 100 uM after 24 hrs by MTT assay. The class given is cell-based. The settings on record: raw264.7, 24 h. Summed up: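 RAW264.7 macrophages seeded at 1 × 10^4 cells/well, settled 18 h at 37 °C, then exposed to inhibitors up to 100 µM for 24 h. Compounds were predissolved in DMSO and diluted in medium, final DMSO 0.05% (v/v). MTT (4 mg/ml) was added for 4 h at 37 °C, formazan solubilized in DMSO, and absorbance read at 570/630 nm.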

The target of data set [5] is T2, Bromodomain-containing protein 3 (Homo sapiens, UniProt Q15059). The data set can be described thus: Displacement of fluorescein-labeled MS574 from recombinant human BRD3 BrD1 after 1 hr by fluorescence anisotropy assay. The method, boiled down:
(§5)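 Competition fluorescence anisotropy with His-tag-removed recombinant bromodomain (Ni-IDA purified, thrombin cleaved) at 0.25–1 µM, chosen so that 50–80% of probe is bound. FITC-labeled probe at 80 nM (≤2Kd), unlabeled ligand titrated, in PBS pH 7.4, read after 1 h at 25 °C. IC50 from curve fit, converted to Ki with the Nikolovska-Coleska correction to Cheng-Prusoff (one-site competitive). The resolvable Ki is limited by the probe Kd.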

For data set [6], the target named is SWI/SNF-related matrix-associated actin-dependent regulator of chromatin subfamily A member 4 (Homo sapiens, UniProt P51532). The data set is described as follows: Displacement of fluorescein-labeled MS239 from recombinant human SMARCA4 bromodomain after 1 hr by fluorescence anisotropy assay. The method, boiled down: as §5
SWI/SNF-related matrix-associated actin-dependent regulator of chromatin subfamily A member 4, sequence (P51532 whole entry): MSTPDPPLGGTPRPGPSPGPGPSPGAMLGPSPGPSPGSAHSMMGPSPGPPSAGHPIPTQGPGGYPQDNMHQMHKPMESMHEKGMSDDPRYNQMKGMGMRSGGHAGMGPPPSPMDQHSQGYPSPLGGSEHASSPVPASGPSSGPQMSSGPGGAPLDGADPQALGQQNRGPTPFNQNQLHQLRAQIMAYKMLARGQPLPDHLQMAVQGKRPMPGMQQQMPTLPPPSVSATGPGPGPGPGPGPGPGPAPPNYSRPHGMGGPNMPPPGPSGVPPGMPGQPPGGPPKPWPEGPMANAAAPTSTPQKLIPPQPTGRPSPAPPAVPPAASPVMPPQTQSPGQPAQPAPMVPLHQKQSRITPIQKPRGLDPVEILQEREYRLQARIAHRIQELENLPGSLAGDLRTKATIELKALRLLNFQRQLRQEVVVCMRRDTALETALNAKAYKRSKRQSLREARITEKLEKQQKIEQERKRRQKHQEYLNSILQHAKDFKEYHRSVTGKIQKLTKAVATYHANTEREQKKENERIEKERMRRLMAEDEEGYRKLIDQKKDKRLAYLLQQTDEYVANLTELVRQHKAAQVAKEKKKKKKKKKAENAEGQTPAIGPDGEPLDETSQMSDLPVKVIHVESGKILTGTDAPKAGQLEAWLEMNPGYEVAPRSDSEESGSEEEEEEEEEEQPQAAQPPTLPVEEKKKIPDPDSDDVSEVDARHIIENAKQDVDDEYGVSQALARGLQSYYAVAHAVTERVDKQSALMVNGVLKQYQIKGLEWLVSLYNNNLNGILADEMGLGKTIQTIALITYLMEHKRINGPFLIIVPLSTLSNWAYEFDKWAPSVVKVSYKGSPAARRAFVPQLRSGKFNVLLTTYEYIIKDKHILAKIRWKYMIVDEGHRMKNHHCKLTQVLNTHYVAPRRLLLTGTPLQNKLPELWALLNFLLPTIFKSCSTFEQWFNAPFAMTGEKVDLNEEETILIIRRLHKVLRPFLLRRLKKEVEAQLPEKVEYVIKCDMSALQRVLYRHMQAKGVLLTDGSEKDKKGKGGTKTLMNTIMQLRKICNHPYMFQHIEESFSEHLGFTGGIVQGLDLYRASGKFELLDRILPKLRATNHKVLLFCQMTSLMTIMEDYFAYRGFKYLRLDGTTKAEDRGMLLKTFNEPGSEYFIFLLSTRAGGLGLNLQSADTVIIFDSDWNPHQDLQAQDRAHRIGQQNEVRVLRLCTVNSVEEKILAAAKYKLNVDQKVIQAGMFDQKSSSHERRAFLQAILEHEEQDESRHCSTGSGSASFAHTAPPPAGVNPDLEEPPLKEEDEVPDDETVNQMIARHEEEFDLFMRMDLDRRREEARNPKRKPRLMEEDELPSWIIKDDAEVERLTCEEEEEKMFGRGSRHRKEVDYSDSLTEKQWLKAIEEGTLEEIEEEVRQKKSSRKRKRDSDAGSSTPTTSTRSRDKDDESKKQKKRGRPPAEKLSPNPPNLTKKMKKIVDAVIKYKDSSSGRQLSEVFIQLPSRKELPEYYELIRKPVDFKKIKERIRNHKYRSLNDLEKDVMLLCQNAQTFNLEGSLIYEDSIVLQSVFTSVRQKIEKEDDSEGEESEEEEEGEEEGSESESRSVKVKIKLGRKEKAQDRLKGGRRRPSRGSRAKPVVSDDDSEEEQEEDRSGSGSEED
Data set [7] concerns the target Nucleosome-remodeling factor subunit BPTF (Homo sapiens, UniProt Q12830). The data set is described as follows: Displacement of fluorescein-labeled MS239 from recombinant human BPTF after 1 hr by fluorescence anisotropy assay. Summed up: as §5
The target of data set [8] is T3, Bromodomain-containing protein 7 (Homo sapiens, UniProt Q9NPI1).
T3 sequence (Q9NPI1 whole entry): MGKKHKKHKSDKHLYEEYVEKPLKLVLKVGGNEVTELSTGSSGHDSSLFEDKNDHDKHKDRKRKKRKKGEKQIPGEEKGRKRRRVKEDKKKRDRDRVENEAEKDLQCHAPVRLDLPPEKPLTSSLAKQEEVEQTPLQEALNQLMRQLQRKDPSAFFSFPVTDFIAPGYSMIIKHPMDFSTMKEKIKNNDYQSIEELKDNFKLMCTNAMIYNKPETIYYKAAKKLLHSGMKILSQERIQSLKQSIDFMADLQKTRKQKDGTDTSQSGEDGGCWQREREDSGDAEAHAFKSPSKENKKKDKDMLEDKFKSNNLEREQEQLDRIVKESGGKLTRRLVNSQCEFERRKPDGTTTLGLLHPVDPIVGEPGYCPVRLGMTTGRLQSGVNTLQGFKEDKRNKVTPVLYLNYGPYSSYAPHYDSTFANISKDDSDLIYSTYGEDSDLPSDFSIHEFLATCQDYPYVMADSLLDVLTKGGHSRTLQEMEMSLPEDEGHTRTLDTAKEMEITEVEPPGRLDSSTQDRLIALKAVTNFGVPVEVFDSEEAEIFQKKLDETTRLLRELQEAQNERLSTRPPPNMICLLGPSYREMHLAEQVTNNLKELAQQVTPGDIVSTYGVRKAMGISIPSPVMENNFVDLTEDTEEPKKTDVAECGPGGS
The data set is described as follows: Displacement of fluorescein-labeled MS226 from recombinant human BRD7 after 1 hr by fluorescence anisotropy assay. The method, boiled down: as §5

For data set [9], the target named is Histone acetyltransferase KAT2B (Homo sapiens, UniProt Q92831). The data set is described as follows: Displacement of fluorescein-labeled MS239 from recombinant human PCAF after 1 hr by fluorescence anisotropy assay. The method, boiled down: as §5
Histone acetyltransferase KAT2B, sequence (Q92831 whole entry): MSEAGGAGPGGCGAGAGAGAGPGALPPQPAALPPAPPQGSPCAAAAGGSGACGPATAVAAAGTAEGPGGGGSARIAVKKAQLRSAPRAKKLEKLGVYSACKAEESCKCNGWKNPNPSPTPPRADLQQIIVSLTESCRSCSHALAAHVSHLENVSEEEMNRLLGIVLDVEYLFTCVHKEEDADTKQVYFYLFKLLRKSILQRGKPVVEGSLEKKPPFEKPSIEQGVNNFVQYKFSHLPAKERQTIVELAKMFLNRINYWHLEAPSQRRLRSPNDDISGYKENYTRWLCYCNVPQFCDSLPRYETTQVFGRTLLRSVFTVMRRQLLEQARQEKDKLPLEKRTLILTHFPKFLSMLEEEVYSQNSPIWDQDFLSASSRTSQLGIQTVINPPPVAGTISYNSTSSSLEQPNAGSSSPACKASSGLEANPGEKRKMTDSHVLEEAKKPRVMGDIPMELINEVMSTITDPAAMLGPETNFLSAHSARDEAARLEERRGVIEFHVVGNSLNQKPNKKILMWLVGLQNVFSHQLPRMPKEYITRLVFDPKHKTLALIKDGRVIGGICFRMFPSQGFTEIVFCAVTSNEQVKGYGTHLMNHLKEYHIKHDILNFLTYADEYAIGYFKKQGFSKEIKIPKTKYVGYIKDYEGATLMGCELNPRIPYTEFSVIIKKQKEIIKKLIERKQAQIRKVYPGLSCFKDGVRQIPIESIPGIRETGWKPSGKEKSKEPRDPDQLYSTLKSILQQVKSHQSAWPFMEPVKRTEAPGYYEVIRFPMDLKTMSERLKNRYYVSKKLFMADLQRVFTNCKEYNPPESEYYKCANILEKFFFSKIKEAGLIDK
The target of a further data set is CREB-binding protein (Homo sapiens, UniProt Q92793). The data set can be described thus: Displacement of fluorescein-labeled MS226 from recombinant human CBP bromodomain after 1 hr by fluorescence anisotropy assay. Summed up:
as §5

Data set [10] concerns the target T2, Bromodomain-containing protein 3. The data set can be described thus: Displacement of fluorescein-labeled MS574 from recombinant human BRD3 BrD2 after 1 hr by fluorescence anisotropy assay. The method, boiled down:
as §5

Data set [11] addresses T4, Bromodomain-containing protein 4 (Homo sapiens, UniProt O60885). The data set can be described thus: Displacement of fluorescein-labeled MS574 from recombinant human BRD4 BrD2 after 1 hr by fluorescence anisotropy assay. The method, boiled down:
as §5

Data set [12] deals with T4, Bromodomain-containing protein 4. The data set is described as follows: Displacement of fluorescein-labeled MS574 from recombinant human BRD4 BrD1 after 1 hr by fluorescence anisotropy assay. The method, boiled down:
as §5

SMILES strings stand for the structures.

CREB-binding protein, sequence (Q92793 whole entry): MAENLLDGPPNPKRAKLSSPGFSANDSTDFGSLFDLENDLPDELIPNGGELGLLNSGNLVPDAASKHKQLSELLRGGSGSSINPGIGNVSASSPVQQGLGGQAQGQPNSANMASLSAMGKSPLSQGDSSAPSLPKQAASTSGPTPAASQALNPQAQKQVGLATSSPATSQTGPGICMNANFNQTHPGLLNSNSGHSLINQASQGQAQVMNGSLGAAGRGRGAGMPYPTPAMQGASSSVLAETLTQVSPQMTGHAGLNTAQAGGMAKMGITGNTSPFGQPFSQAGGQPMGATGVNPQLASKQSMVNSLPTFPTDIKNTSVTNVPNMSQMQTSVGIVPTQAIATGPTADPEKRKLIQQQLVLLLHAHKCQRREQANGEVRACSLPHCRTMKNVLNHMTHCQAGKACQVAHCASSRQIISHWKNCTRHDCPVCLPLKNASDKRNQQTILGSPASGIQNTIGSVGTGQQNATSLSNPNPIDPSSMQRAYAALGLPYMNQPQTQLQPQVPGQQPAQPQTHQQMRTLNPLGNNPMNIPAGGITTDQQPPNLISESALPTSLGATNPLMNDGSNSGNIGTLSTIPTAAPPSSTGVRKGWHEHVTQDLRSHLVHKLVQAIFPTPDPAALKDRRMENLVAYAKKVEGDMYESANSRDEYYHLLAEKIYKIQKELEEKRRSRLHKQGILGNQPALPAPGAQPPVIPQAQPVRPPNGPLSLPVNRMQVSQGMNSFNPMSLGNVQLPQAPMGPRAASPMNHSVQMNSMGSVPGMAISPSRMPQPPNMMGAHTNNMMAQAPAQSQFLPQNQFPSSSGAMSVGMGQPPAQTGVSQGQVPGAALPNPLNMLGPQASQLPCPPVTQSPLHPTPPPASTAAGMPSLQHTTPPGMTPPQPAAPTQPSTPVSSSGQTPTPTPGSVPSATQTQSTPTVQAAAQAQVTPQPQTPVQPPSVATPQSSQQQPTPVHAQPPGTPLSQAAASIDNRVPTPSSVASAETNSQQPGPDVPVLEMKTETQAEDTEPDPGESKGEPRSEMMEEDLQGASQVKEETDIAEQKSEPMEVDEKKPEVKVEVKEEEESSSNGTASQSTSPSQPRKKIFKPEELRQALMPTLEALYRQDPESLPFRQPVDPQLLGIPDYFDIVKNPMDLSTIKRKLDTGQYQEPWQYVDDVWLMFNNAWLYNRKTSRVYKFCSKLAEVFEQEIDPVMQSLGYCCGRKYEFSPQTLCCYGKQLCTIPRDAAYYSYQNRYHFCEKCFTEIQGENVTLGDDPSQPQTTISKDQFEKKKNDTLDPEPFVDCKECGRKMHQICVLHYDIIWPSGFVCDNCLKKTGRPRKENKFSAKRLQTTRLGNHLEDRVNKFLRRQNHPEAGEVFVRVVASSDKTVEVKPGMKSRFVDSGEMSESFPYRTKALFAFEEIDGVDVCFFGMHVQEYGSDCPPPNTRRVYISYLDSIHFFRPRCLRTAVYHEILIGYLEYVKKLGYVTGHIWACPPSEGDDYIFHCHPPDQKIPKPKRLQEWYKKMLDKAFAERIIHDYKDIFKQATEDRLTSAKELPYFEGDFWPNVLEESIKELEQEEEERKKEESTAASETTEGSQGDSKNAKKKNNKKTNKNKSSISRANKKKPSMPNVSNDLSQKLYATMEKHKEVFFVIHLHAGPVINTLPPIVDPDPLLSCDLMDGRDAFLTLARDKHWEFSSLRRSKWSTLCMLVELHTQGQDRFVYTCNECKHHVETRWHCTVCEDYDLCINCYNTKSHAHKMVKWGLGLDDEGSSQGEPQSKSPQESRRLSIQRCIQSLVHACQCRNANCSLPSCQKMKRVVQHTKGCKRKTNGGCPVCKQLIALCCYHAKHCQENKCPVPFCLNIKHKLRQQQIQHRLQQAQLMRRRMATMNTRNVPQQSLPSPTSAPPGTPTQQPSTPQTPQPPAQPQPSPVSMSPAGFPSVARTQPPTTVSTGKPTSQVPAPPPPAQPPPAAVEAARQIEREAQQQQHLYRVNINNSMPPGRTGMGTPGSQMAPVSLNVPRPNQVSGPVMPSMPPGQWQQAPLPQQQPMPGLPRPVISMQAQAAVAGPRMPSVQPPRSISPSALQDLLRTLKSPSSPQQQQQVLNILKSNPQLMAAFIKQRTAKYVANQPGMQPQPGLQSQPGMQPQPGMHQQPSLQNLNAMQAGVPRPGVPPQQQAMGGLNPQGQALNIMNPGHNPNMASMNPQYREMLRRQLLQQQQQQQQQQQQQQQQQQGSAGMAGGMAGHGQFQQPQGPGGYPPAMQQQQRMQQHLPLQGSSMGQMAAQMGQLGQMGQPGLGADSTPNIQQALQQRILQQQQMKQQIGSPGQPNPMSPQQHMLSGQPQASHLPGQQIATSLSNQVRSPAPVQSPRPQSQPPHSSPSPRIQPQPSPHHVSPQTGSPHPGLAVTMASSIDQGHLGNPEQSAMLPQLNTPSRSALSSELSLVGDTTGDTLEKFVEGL

Consider `Cc1cc(/N=N/c2ccc(S(=O)(=O)Nc3ccccn3)cc2)c(N)c(Cl)c1O`, for which the inhibition result in data set [1] and in [3] was “Dose-dependent effect” throughout. Further, the IC50 in data set [2] came to 3.8 µM; in data set [4] it was 3.4 µM. In the data set with RAW264.7, the Activity entry is listed as “Non-toxic”. Also, the Ki in data set [5] was 0.24 µM; in [6], less than 6.56 µM; in data set [7], 1.62 µM; in data set [8], less than 1.43 µM; in data set [9], less than 3.34 µM; at CREB-binding protein, 5.59 µM. The Ki in [10] was 0.32 µM.
Regarding `Cc1cc(/N=N/c2ccc(S(=O)(=O)Nc3ccccn3)cc2)c(N)c(C)c1O`, the inhibition entry in [1] and in data set [3] was “Dose-dependent effect” each time. For the same molecule, the IC50 in data set [2] came to 23.2 µM; in data set [4], 38.1 µM. Besides, the Activity entry in the data set with RAW264.7 is “Non-toxic”. The Ki was 0.29 µM in data set [5]; less than 6.56 µM in [6]; less than 1.7 µM in data set [7]; less than 1.43 µM in data set [8]; less than 3.34 µM in data set [9]; 5.12 µM at CREB-binding protein. For the same molecule, the Ki is 0.44 µM in data set [11], 0.15 µM in data set [12] (read-out: Ki), 0.151 µM in data set [12] (read-out: pKi (converted)) and 0.22 µM in data set [10].
For `Cc1cc(/N=N/c2ccc(S(=O)(=O)Nc3ccccn3)cc2)c(N)cc1O`, the inhibition entry in data set [1] and in data set [3] was “Dose-dependent effect” in each case. The IC50 in data set [2] was 4.9 µM; in [4], 3.8 µM. Moreover, the Activity result in the data set on RAW264.7 was “Non-toxic”. Moreover, the Ki in data set [5] came to 0.1 µM; in data set [6], 7.97 µM; in data set [7], 6.06 µM; in data set [8], 2.72 µM; in data set [9], 5.52 µM; at CREB-binding protein, 2.18 µM. Further, in data set [10], the Ki came out at 0.14 µM.
